Reference: ChEMBL document CHEMBL4350976, “Sequence modification of heptapeptide selected by phage display as homing device for HT-29 colon cancer cells to improve the anti-tumour activity of drug delivery systems” (Eur J Med Chem, 2019)
Where a SMILES comes first, the peptide text is derived from it. The star is where a group is joined. X1 = COc1cccc2c1C(=O)c1c(O)c3c(c(O)c1C2=O)C[C@@](O)(/C(C)=N/OCC(=O)*)C[C@@H]3O[C@H]1C[C@H](N)[C@H](O)[C@H](C)O1

Columns and labels:
[1] = Stability in serum free medium at 30 uM incubated for 3 hrs by LC/MS analysis
Procedure, shortened: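 Conjugates (30 μM) were incubated at 37 °C in serum-free medium. Samples were taken at 0 and 3 h, quenched with acetic acid, lyophilised, desalted on C18 spin columns and analysed by LC-MS.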

HT-29 [2] = test: Cytostatic activity against human HT-29 cells preincubated for 24 hrs under serum free condition followed by compound washout and further incubation for 48 hrs in presence of serum by MTT assay; format: functional, cell-based
Procedure, shortened: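 HT-29 cells were exposed to the compound for 24 h, washed, and kept a further 48 h. Viability was read by MTT. Absorbances were normalized to untreated controls and fitted by nonlinear regression to dose-response curves to give IC50.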

[3] = Drug uptake in human HT-29 cells assessed as increase in fluorescence intensity at 25 uM incubated for 3 hrs by flow cytometry; format: ADME, cell-based; conditions: ht-29, 3 h
[4] = Retention time of the compound using 0.1% TFA in water and 0.1% TFA in acetonitrile-water (80:20 v/v) as eluents by RP-HPLC analysis; format: physicochemical
Procedure, shortened: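 Analytical RP-HPLC. Eluent A was 0.1% TFA in water and eluent B was 0.1% TFA in acetonitrile-water (80:20, v/v). Gradient: 0% B held to 5 min, then to 90% B at 50 min. Flow 1 mL/min, detection at 220 nm. The column was a Phenomenex Aeris Peptide XB-C18 (250×4.6 mm, 3.6 μm) or a Nucleosil C18 (5 μm, 100 Å, 250×4.6 mm), depending on the conjugate series.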

[5] = Aqueous solubility of compound in water; format: physicochemical; conditions: buffer
[6] = Drug uptake in cytoplasm of living human HT-29 cells at 50 uM after 90 mins by fluorescence based confocal microscopic analysis; format: ADME, subcellular; conditions: ht-29, 1.5 h
Procedure, shortened: (§1)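 HT-29 cells were incubated with 50 µM compound in RPMI for 90 min. Imaging was by confocal microscopy, with Dau detected at 550–600 nm emission.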

[7] = Drug uptake in nucleus of dead human HT-29 cells at 50 uM after 90 mins by fluorescence based confocal microscopic analysis; format: ADME, subcellular; conditions: ht-29, 1.5 h; procedure, shortened: as §1
[8] = Stability in 2.5% fetal bovine serum containing medium at 30 uM measured after 24 hrs by LC/MS analysis; format: ADME, cell-free, Bos taurus; conditions: cattle
Procedure, shortened: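 Conjugates (30 μM) were incubated at 37 °C in medium containing 2.5% FBS. Samples were taken at 0, 3, 6 and 24 h, quenched with acetic acid, lyophilised, desalted on C18 spin columns and analysed by LC-MS. Cleavage products were identified by mass.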

U-87 MG = test: Cytostatic activity against human U87 cells preincubated for 24 hrs under serum free condition followed by compound washout and further incubation for 48 hrs in presence of serum by MTT assay; format: functional, cell-based, U-87MG ATCC
Procedure, shortened: (§2)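 Cells were grown at 37 °C in 5% CO2 in medium with 10% heat-inactivated FBS (20% for OVCAR-3) plus penicillin/streptomycin. The medium was RPMI-1640 for most lines, DMEM for U-87 MG and MRC-5, and IMDM for PE/CA-PJ lines. Seeding was 3×10^3–10×10^3 cells per well. Cells had 24 h compound exposure, a wash, and 48 h further culture. Read-out was MTT, normalized to untreated cells and fitted by nonlinear regression for IC50.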

MCF7 = test: Cytostatic activity against human MCF7 cells preincubated for 24 hrs under serum free condition followed by compound washout and further incubation for 48 hrs in presence of serum by MTT assay; format: functional, cell-based; procedure, shortened: as §2
MDA-MB-231 = test: Cytostatic activity against human MDA-MB-231 cells preincubated for 24 hrs under serum free condition followed by compound washout and further incubation for 48 hrs in presence of serum by MTT assay; format: functional, cell-based; procedure, shortened: as §2
4T1 = test: Cytostatic activity against mouse 4T1 cells preincubated for 24 hrs under serum free condition followed by compound washout and further incubation for 48 hrs in presence of serum by MTT assay; format: functional, cell-based; procedure, shortened: as §2
HCT-116 = test: Cytostatic activity against human HCT116 cells preincubated for 24 hrs under serum free condition followed by compound washout and further incubation for 48 hrs in presence of serum by MTT assay; format: functional, cell-based; procedure, shortened: as §2
WiDr = test: Cytostatic activity against human WiDr cells preincubated for 24 hrs under serum free condition followed by compound washout and further incubation for 48 hrs in presence of serum by MTT assay; format: functional, cell-based; procedure, shortened: as §2
CT26.WT = test: Cytostatic activity against mouse CT26.WT cells preincubated for 24 hrs under serum free condition followed by compound washout and further incubation for 48 hrs in presence of serum by MTT assay; format: functional, cell-based; procedure, shortened: as §2
HepG2 = test: Cytostatic activity against human HepG2 cells preincubated for 24 hrs under serum free condition followed by compound washout and further incubation for 48 hrs in presence of serum by MTT assay; format: functional, cell-based; procedure, shortened: as §2
A549 = test: Cytostatic activity against human A549 cells preincubated for 24 hrs under serum free condition followed by compound washout and further incubation for 48 hrs in presence of serum by MTT assay; format: functional, cell-based; procedure, shortened: as §2
NCI-H1650 = test: Cytostatic activity against human NCI-H1650 cells preincubated for 24 hrs under serum free condition followed by compound washout and further incubation for 48 hrs in presence of serum by MTT assay; format: functional, cell-based; procedure, shortened: as §2
NCI-H1975 = test: Cytostatic activity against human NCI-H1975 cells preincubated for 24 hrs under serum free condition followed by compound washout and further incubation for 48 hrs in presence of serum by MTT assay; format: functional, cell-based; procedure, shortened: as §2
A2058 = test: Cytostatic activity against human A2058 cells preincubated for 24 hrs under serum free condition followed by compound washout and further incubation for 48 hrs in presence of serum by MTT assay; format: functional, cell-based; procedure, shortened: as §2
[9] = Cytostatic activity against human M24 cells preincubated for 24 hrs under serum free condition followed by compound washout and further incubation for 48 hrs in presence of serum by MTT assay; format: functional, cell-based; procedure, shortened: as §2
[10] = Cytostatic activity against human WM983B cells preincubated for 24 hrs under serum free condition followed by compound washout and further incubation for 48 hrs in presence of serum by MTT assay; format: functional, cell-based; procedure, shortened: as §2
B16 = test: Cytostatic activity against mouse B16 cells preincubated for 24 hrs under serum free condition followed by compound washout and further incubation for 48 hrs in presence of serum by MTT assay; format: functional, cell-based; procedure, shortened: as §2
[11] = Cytostatic activity against human PE/CA-PJ15 cells preincubated for 24 hrs under serum free condition followed by compound washout and further incubation for 48 hrs in presence of serum by MTT assay; format: functional, cell-based; procedure, shortened: as §2
[12] = Cytostatic activity against human PECAPJ41 cells preincubated for 24 hrs under serum free condition followed by compound washout and further incubation for 48 hrs in presence of serum by MTT assay; format: functional, cell-based; procedure, shortened: as §2
OVCAR-3 = test: Cytostatic activity against human OVCAR3 cells preincubated for 24 hrs under serum free condition followed by compound washout and further incubation for 48 hrs in presence of serum by MTT assay; format: functional, cell-based; procedure, shortened: as §2
PANC-1 = test: Cytostatic activity against human PANC1 cells preincubated for 24 hrs under serum free condition followed by compound washout and further incubation for 48 hrs in presence of serum by MTT assay; format: functional, cell-based; procedure, shortened: as §2
DU-145 = test: Cytostatic activity against human DU145 cells preincubated for 24 hrs under serum free condition followed by compound washout and further incubation for 48 hrs in presence of serum by MTT assay; format: functional, cell-based; procedure, shortened: as §2
PC-3 = test: Cytostatic activity against human PC3 cells preincubated for 24 hrs under serum free condition followed by compound washout and further incubation for 48 hrs in presence of serum by MTT assay; format: functional, cell-based; procedure, shortened: as §2
MRC5 = test: Cytostatic activity against human MRC5 cells preincubated for 24 hrs under serum free condition followed by compound washout and further incubation for 48 hrs in presence of serum by MTT assay; format: ADME, cell-based; procedure, shortened: as §2
[13] = Drug uptake in nucleus of human HT-29 cells assessed as increase in fluorescence at 50 uM after 90 mins by fluorescence based confocal microscopic analysis; format: ADME, subcellular; conditions: ht-29, 1.5 h; procedure, shortened: as §1
HT-29 [14] = test: Antitumor activity against human HT-29 cells xenografted in SCID mouse assessed as tumor growth inhibition by measuring decrease in tumor weight at 1 mg/kg, ip administered once a week (on day 13 and 20) starting from 13 days post inoculation measured at day 23 post inoculation relative to control; format: functional; conditions: HT-29, ip
[15] = Toxicity in SCID mouse xenografted with human HT-29 cells assessed as body weight loss at 1 mg/kg, ip administered once a week (on day 13 and 20) starting from 13 days post inoculation measured upto 23 days post inoculation; format: organism-based; conditions: in vivo
[16] = Toxicity in SCID mouse xenografted with human HT-29 cells assessed as animal death at 1 mg/kg, ip administered once a week (on days 13 and 20) starting from 13 days post inoculation measured upto 23 days post inoculation; format: organism-based; conditions: in vivo
HT-29 [17] = test: Antitumor activity against human HT-29 cells xenografted in SCID mouse assessed as decrease in number of Ki-67 positive cells measured as proliferation index at 1 mg/kg, ip administered once a week (on days 13 and 20) starting from 13 days post inoculation measured at day 23 post inoculation by KI-67-staining based light microscopic analysis (reference value: 100%); format: functional; parameters: scale not given: the % may be the effect or the level left
Procedure, shortened: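 Tumours from the SCID HT-29 orthotopic study were formalin-fixed and paraffin-embedded, cut at 2 µm, and given citrate pH 6 retrieval at 98 °C for 40 min. They were stained with anti-human Ki-67 (1:40, 1 h RT), then a biotinylated link, HRP polymer and AEC. Ki-67+ cells were counted in 5 fields per tumour at 40× magnification. The proliferation index is the % positive cells.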

HT-29 [18] = test: Antitumor activity against human HT-29 cells xenografted in SCID mouse assessed as tumor growth inhibition by measuring decrease in tumor growth at 1 mg/kg, ip administered once per week for 2 times starting from 13 days post inoculation measured at day 23 post inoculation; conditions: HT-29, ip

## COc1cccc2c1C(=O)c1c(O)c3c(c(O)c1C2=O)C[C@@](O)(/C(C)=N/OCC(=O)N[C@@H](CC(C)C)C(=O)N[C@@H](CCCNC(=N)N)C(=O)N[C@@H](CCCNC(=N)N)C(=O)N[C@@H](Cc1ccc(O)cc1)C(=O)N[C@H](C(=O)N[C@@H](Cc1cnc[nH]1)C(=O)N[C@@H](CC(C)C)C(=O)N[C@@H](CO)C(=O)N[C@@H](Cc1ccc(O)cc1)C(=O)N[C@@H](C)C(=O)N[C@H](C(N)=O)[C@@H](C)O)C(C)C)C[C@@H]3O[C@H]1C[C@H](N)[C@H](O)[C@H](C)O1 (X1-LRRYVHLSYAT-NH2)
[1]
  Stability: Stable
HT-29 [2]
  IC50: 24800 nM
[3]
  Drug uptake: Active
[4]
  Retention_time: 28.9 min
[5]
  solubility: Soluble
[6]
  Drug uptake: Active
[7]
  Drug uptake: Active
[8]
  Stability: Stable

## COc1cccc2c1C(=O)c1c(O)c3c(c(O)c1C2=O)C[C@@](O)(C(C)=O)C[C@@H]3O[C@H]1C[C@H](N)[C@H](O)[C@H](C)O1 [DAUNORUBICIN]
U-87 MG
  IC50: 27.9 nM
MCF7
  IC50: 286 nM
MDA-MB-231
  IC50: 52.9 nM
4T1
  IC50: 40.8 nM
HCT-116
  IC50: 127 nM
HT-29 [2]
  IC50: 203 nM
WiDr
  IC50: 240 nM
CT26.WT
  IC50: 126 nM
HepG2
  IC50: 21.3 nM
A549
  IC50: 68.2 nM
NCI-H1650
  IC50: 47.5 nM
NCI-H1975
  IC50: 13.3 nM
A2058
  IC50: 33.3 nM
[9]
  IC50: 93.6 nM
[10]
  IC50: 44.3 nM
B16
  IC50: 8.9 nM
[11]
  IC50: 26.7 nM
[12]
  IC50: 25.8 nM
OVCAR-3
  IC50: 473 nM
PANC-1
  IC50: 467 nM
DU-145
  IC50: 24.5 nM
PC-3
  IC50: 26 nM
MRC5
  IC50: 255 nM
[13]
  Drug uptake: Active
HT-29 [14]
  inhibition in vivo at 1 mg/kg: 84%
[15]
  Activity: Toxic
[16]
  Activity: Toxic
HT-29 [17]
  Activity: 94%
HT-29 [18]
  inhibition in vivo at 1 mg/kg: 30%
